Data: ChEMBL document CHEMBL1629575, “Clinical outcomes, safety, and pharmacokinetics of OPT-80 in a phase 2 trial with patients with Clostridium difficile infection” (Antimicrob Agents Chemother, 2009)
≈ marks a conversion by molar mass, not a printed value.

Tests used:
Clostridioides difficile [1] = experiment: Antimicrobial activity against Clostridium difficile; type: functional
[2] = Drug level in clostridium difficile infected patient plasma at 100 […], po every 12 hrs for 10 days by RP-HPLC/MS; type: ADME, organism-based; design: route oral; details: human, read-out: Activity
Outline: (§1)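 Plasma was sampled 0.5 h before and 2 h after dosing on the first and last days of the 10-day oral regimen. Samples were methanol-acetic acid precipitated with OP-1393 internal standard, C18 solid-phase extracted, and analysed by RP-HPLC (40°C column) with tandem quadrupole MS. Assay range was 5 to 1,000 ng/ml for parent and OP-1118.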

Clostridioides difficile [3] = experiment: Antimicrobial activity against Clostridium difficile infected in patient assessed as percentage of patient require further treatment at 400 […], po every 12 hrs for 10 days; type: functional
Outline: (§2)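 Phase 2 open-label randomized dose-ranging trial; adults with mild to moderate CDI (primary episode or first relapse, positive toxin by EIA or cytotoxicity assay), oral dosing for 10 days. Clinical failure was defined as the need for additional therapy during the treatment period. Failures underwent C. difficile culture and toxin testing.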

Clostridioides difficile [4] = experiment: Antimicrobial activity against Clostridium difficile infected in patient assessed as clinical failure at 200 […], po every 12 hrs for 10 days; type: functional; outline: as §2
Clostridioides difficile [5] = experiment: Antimicrobial activity against Clostridium difficile infected in patient assessed as incomplete relief of clostridium difficile associated diarrhea symptom in patient at 200 […], po every 12 hrs for 10 days; type: functional
Clostridioides difficile [6] = experiment: Antimicrobial activity against Clostridium difficile infected in patient assessed as recurrence of diarrhea within 6 weeks after treatment at 100 […], po every 12 hrs for 10 days; type: functional
Plasma [7] = experiment: Drug level in clostridium difficile infected patient plasma at 200 […], po every 12 hrs for 10 days by RP-HPLC/MS; type: ADME, organism-based; design: route oral; details: human, in vivo; outline: as §1
Clostridioides difficile [8] = experiment: Antimicrobial activity against Clostridium difficile infected in patient assessed as resolving of diarrhea after 10 days at 200 […], po every 12 hrs for 10 days; type: functional
Outline: (§3)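 Open-label randomized phase 2 trial in mild to moderate CDI patients, oral dosing over a 10-day regimen. Resolution of diarrhea was defined as the first day with one or two non-watery, non-loose stools in 24 h, sustained through treatment up to study day 10. Time to resolution was counted from the first dose.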

Clostridioides difficile [9] = experiment: Antimicrobial activity against Clostridium difficile infected in patient assessed as resolution of diarrhea on day 10 at 200 […], po every 12 hrs for 10 days; type: functional; outline: as §3
Clostridioides difficile [10] = experiment: Antimicrobial activity against Clostridium difficile infected in patient assessed as clinical failure at 400 […], po every 12 hrs for 10 days; type: functional; outline: as §2
Clostridioides difficile [11] = experiment: Antimicrobial activity against Clostridium difficile infected in patient assessed as resolving of diarrhea after 10 days at 100 […], po every 12 hrs for 10 days; type: functional; outline: as §3
Clostridioides difficile [12] = experiment: Antimicrobial activity against Clostridium difficile infected in patient assessed as percentage of patient require no further treatment at 400 […], po every 12 hrs for 10 days; type: functional; outline: as §2
Clostridioides difficile [13] = experiment: Antimicrobial activity against Clostridium difficile infected in patient assessed as recurrence of diarrhea within 6 weeks after treatment at 200 mg/kg, po every 12 hrs for 10 days; type: functional
Clostridioides difficile [14] = experiment: Antimicrobial activity against Clostridium difficile infected in patient assessed as resolving of diarrhea after 10 days at 400 […], po every 12 hrs for 10 days; type: functional; outline: as §3
Clostridioides difficile [15] = experiment: Antimicrobial activity against Clostridium difficile infected in patient assessed as incomplete relief of clostridium difficile associated diarrhea symptom in patient at 100 […], po every 12 hrs for 10 days; type: functional
[16] = Drug level in clostridium difficile infected patient feces at 100 […], po every 12 hrs for 10 days by RP-HPLC/MS; type: ADME, organism-based; design: route oral; details: human, faeces, read-out: Activity
Outline: (§4)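 The complete 24-h stool output was collected on day 10 (or the final dosing day if treatment stopped early) and frozen at −80°C. Stool was homogenized in acetonitrile-acetic acid, diluted with acetonitrile, spiked with OP-1393 internal standard, and analysed by RP-HPLC-MS/MS. The assay standard range for parent was 10 to 2,000 ng/ml. Results are reported as mean ± SD in μg/g.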

Clostridioides difficile [17] = experiment: Antimicrobial activity against Clostridium difficile infected in patient assessed as complete relief of clostridium difficile associated diarrhea symptom in patient at 400 […], po every 12 hrs for 10 days; type: functional
Clostridioides difficile [18] = experiment: Antimicrobial activity against Clostridium difficile infected in patient assessed as percentage of patient require no further treatment at 100 […], po every 12 hrs for 10 days; type: functional; outline: as §2
Clostridioides difficile [19] = experiment: Antimicrobial activity against Clostridium difficile infected in patient assessed as resolution of diarrhea on day 10 at 100 […], po every 12 hrs for 10 days; type: functional; outline: as §3
Clostridioides difficile [20] = experiment: Antimicrobial activity against Clostridium difficile infected in patient assessed as percentage of patient require further treatment at 200 […], po every 12 hrs for 10 days; type: functional; outline: as §2
[21] = Drug level in clostridium difficile infected patient feces at 400 […], po every 12 hrs for 10 days by RP-HPLC/MS; type: ADME, organism-based; design: route oral; details: human, faeces, read-out: Activity; outline: as §4
[22] = Drug level in clostridium difficile infected patient feces at 200 […], po every 12 hrs for 10 days by RP-HPLC/MS; type: ADME, organism-based; design: route oral; details: human, faeces, read-out: Activity; outline: as §4
Clostridioides difficile [23] = experiment: Antimicrobial activity against Clostridium difficile infected in patient assessed as complete relief of clostridium difficile associated diarrhea symptom in patient at 200 […], po every 12 hrs for 10 days; type: functional
Clostridioides difficile [24] = experiment: Antimicrobial activity against Clostridium difficile infected in patient assessed as complete relief of clostridium difficile associated diarrhea symptom in patient at 100 […], po every 12 hrs for 10 days; type: functional
Clostridioides difficile [25] = experiment: Antimicrobial activity against Clostridium difficile infected in patient assessed as percentage of patient require no further treatment at 200 […], po every 12 hrs for 10 days; type: functional; outline: as §2
Clostridioides difficile [26] = experiment: Antimicrobial activity against Clostridium difficile infected in patient assessed as clinical failure at 100 […], po every 12 hrs for 10 days; type: functional; outline: as §2
Clostridioides difficile [27] = experiment: Antimicrobial activity against Clostridium difficile infected in patient assessed as resolution of diarrhea on day 10 at 400 […], po every 12 hrs for 10 days; type: functional; outline: as §3
Clostridioides difficile [28] = experiment: Antimicrobial activity against Clostridium difficile infected in patient assessed as percentage of patient require further treatment at 100 […], po every 12 hrs for 10 days; type: functional; outline: as §2
Clostridioides difficile [29] = experiment: Antimicrobial activity against Clostridium difficile infected in patient assessed as recurrence of diarrhea within 6 weeks after treatment at 400 mg/kg, po every 12 hrs for 10 days; type: functional
[30] = Drug level in clostridium difficile infected patient plasma at 400 […], po every 12 hrs for 10 days by RP-HPLC/MS; type: ADME, organism-based; design: route oral; details: human, read-out: Activity; outline: as §1
Clostridioides difficile [31] = experiment: Antimicrobial activity against Clostridium difficile infected in patient assessed as incomplete relief of clostridium difficile associated diarrhea symptom in patient at 400 […], po every 12 hrs for 10 days; type: functional
Plasma [32] = experiment: Drug level in clostridium difficile infected patient plasma assessed as OP-1118 metabolite level at 100 […], po every 12 hrs for 10 days by RP-HPLC/MS; type: ADME, organism-based; design: route oral; details: human, in vivo; outline: as §1
[33] = Drug level in clostridium difficile infected patient feces assessed as OP-1118 metabolite level at 100 […], po every 12 hrs for 10 days by RP-HPLC/MS; type: ADME, organism-based; design: route oral; details: human, in vivo; outline: as §4
[34] = Drug level in clostridium difficile infected patient feces assessed as OP-1118 metabolite level at 200 […], po every 12 hrs for 10 days by RP-HPLC/MS; type: ADME, organism-based; design: route oral; details: human, in vivo; outline: as §4
[35] = Drug level in clostridium difficile infected patient feces assessed as OP-1118 metabolite level at 400 […], po every 12 hrs for 10 days by RP-HPLC/MS; type: ADME, organism-based; design: route oral; details: human, in vivo; outline: as §4
Plasma [36] = experiment: Drug level in clostridium difficile infected patient plasma assessed as OP-1118 metabolite level at 200 […], po every 12 hrs for 10 days by RP-HPLC/MS; type: ADME, organism-based; design: route oral; details: human, in vivo; outline: as §1
Plasma [37] = experiment: Drug level in clostridium difficile infected patient plasma assessed as OP-1118 metabolite level at 400 […], po every 12 hrs for 10 days by RP-HPLC/MS; type: ADME, organism-based; design: route oral; details: human, in vivo; outline: as §1

With `CN[C@H](CC(C)C)C(=O)N[C@H]1C(=O)N[C@@H](CC(N)=O)C(=O)N[C@H]2C(=O)N[C@H]3C(=O)N[C@H](C(=O)N[C@H](C(=O)O)c4cc(O)cc(O)c4-c4cc3ccc4O)[C@H](O)c3ccc(c(Cl)c3)Oc3cc2cc(c3O[C@@H]2O[C@H](CO)[C@@H](O)[C@H](O)[C@H]2O[C@H]2C[C@](C)(N)[C@H](O)[C@H](C)O2)Oc2ccc(cc2Cl)[C@H]1O` [VANCOMYCIN] as the compound, how does the MIC90 (Clostridioides difficile [1]) read?
The MIC90 was 2 µg/mL (≈ 1.38 µM).

Which MIC90 (Clostridioides difficile [1]) does the source give for `Cc1ncc([N+](=O)[O-])n1CCO` [METRONIDAZOLE] here?
Its MIC90 is 0.5 µg/mL (≈ 2.92 µM).

Which results are given for `CCc1c(Cl)c(O)c(Cl)c(O)c1C(=O)O[C@H]1[C@H](O)[C@H](OC)[C@H](OC/C2=C\C=C\C[C@H](O)/C(C)=C/[C@H](CC)[C@@H](O[C@@H]3OC(C)(C)[C@@H](OC(=O)C(C)C)[C@H](O)[C@@H]3O)/C(C)=C/C(C)=C/C[C@@H]([C@@H](C)O)OC2=O)O[C@@H]1C` [FIDAXOMICIN]?
concentration at 10 days [2]: 12.3 ng/mL; Activity (Clostridioides difficile [3]): 0%; Activity (Clostridioides difficile [4]): 13%; Activity (Clostridioides difficile [5]): 37.5%; Activity (Clostridioides difficile [6]): 8.3%; Activity (Plasma [7]): 9.37e-05 mg/mL; Activity (Clostridioides difficile [8]): 7%; Activity (Clostridioides difficile [9]): 80%; Activity (Clostridioides difficile [10]): 0%; Activity (Clostridioides difficile [11]): 14%; Activity (Clostridioides difficile [12]): 13.3%; Activity (Clostridioides difficile [13]): 0%; MIC90 (Clostridioides difficile [1]): 0.125 µg/mL (≈ 0.118 µM); Activity (Clostridioides difficile [14]): 6%; Activity (Clostridioides difficile [15]): 56.3%; concentration at 10 days [16]: 256000 ng/g; Activity (Clostridioides difficile [17]): 86.7%; Activity (Clostridioides difficile [18]): 31.3%; Activity (Clostridioides difficile [19]): 71%; Activity (Clostridioides difficile [20]): 12.5%; concentration at 10 days [21]: 1.43e+06 ng/g; concentration at 10 days [22]: 442000 ng/g; Activity (Clostridioides difficile [23]): 50%; Activity (Clostridioides difficile [24]): 37.5%; Activity (Clostridioides difficile [25]): 18.8%; Activity (Clostridioides difficile [26]): 14%; Activity (Clostridioides difficile [27]): 94%; Activity (Clostridioides difficile [28]): 12.5%; Activity (Clostridioides difficile [29]): 6.3%; concentration at 10 days [30]: 84.9 ng/mL; Activity (Clostridioides difficile [31]): 13.3%

For `CCc1c(Cl)c(O)c(Cl)c(O)c1C(=O)O[C@H]1[C@H](O)[C@H](OC)[C@H](OC/C2=C\C=C\C[C@H](O)/C(C)=C/[C@H](CC)[C@@H](O[C@@H]3OC(C)(C)[C@@H](O)[C@H](O)[C@@H]3O)/C(C)=C/C(C)=C/C[C@@H]([C@@H](C)O)OC2=O)O[C@@H]1C`, which Activity (Plasma [32]) is on record?
Its Activity is 77.2 ng/mL.

What about the Activity [33] of the same compound?
The Activity was 393 µg/g.

What about the Activity [34] of the same compound?
Its Activity is 430 µg/g.

What about the Activity [35] of the same compound?
The Activity was 760 µg/g.

And the Activity (Plasma [36])?
Its Activity is 154.3 ng/mL.

What about the Activity (Plasma [37]) of the same compound?
Its Activity is 402.3 ng/mL.
